# Reference: ChEMBL document CHEMBL1147771, “Synthesis and antibacterial activity of 9-substituted minocycline derivatives” (2006)
# Legend:
# Format in all cases: functional
# Staphylococcus aureus [1] = assay: Antibacterial activity against Staphylococcus aureus UBMS 90-1 carrying tetM-resistant determinant
# How it was run: (§1)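 Antibacterial activity determined by agar dilution.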
# Staphylococcus aureus [2] = assay: Antibacterial activity against Staphylococcus aureus UBMS 90-2 carrying tetM-resistant determinant; how it was run: as §1
# Staphylococcus aureus [3] = assay: Antibacterial activity against Staphylococcus aureus UBMS 90-3
# How it was run: (§2)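 MICs determined by agar dilution.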
# Staphylococcus aureus [4] = assay: Antibacterial activity against Staphylococcus aureus UBMS 88-7 carrying the tetK-resistant determinant; how it was run: as §1
# Staphylococcus aureus [5] = assay: Antibacterial activity against Staphylococcus aureus Smith; how it was run: as §2
# Enterococcus faecalis = assay: Antibacterial activity against Enterococcus faecalis ATCC 29212; how it was run: as §2
# Escherichia coli [6] = assay: Antibacterial activity against Escherichia coli UBMS 88-1 carrying tetB-resistant determinant; how it was run: as §1
# Escherichia coli [7] = assay: Antibacterial activity against Minocycline sensitive Escherichia coli 88-2; how it was run: as §2
# Escherichia coli [8] = assay: Antibacterial activity against Minocylcine sensitive Escherichia coli 89-2; how it was run: as §2
# Escherichia coli [9] = assay: Antibacterial activity against Escherichia coli UBMS 89-1 carrying tetM-resistant determinant; how it was run: as §1
# Escherichia coli [10] = assay: Antibacterial activity against Minocycline sensitive Escherichia coli 90-5; how it was run: as §1
# Escherichia coli [11] = assay: Antibacterial activity against Escherichia coli UBMS 90-4 carrying tetM-resistant determinant; how it was run: as §1
Compound,MIC (Staphylococcus aureus [1]) [µg/mL],MIC (Staphylococcus aureus [2]) [µg/mL],MIC (Staphylococcus aureus [3]) [µg/mL],MIC (Staphylococcus aureus [4]) [µg/mL],MIC (Staphylococcus aureus [5]) [µg/mL],MIC (Enterococcus faecalis) [µg/mL],MIC (Escherichia coli [6]) [µg/mL],MIC (Escherichia coli [7]) [µg/mL],MIC (Escherichia coli [8]) [µg/mL],MIC (Escherichia coli [9]) [µg/mL],MIC (Escherichia coli [10]) [µg/mL],MIC (Escherichia coli [11]) [µg/mL]
Cc1ccccc1C(=O)Nc1cc(N(C)C)c2c(c1O)C(O)=C1C(=O)[C@]3(O)C(O)=C(C(N)=O)C(=O)[C@@H](N(C)C)C3CC1C2 (some centres undefined),8,2,1,4,1,2,2,> 32,> 32,–,–,–
CN(C)c1cc(NC(=O)c2ccccc2)c(O)c2c1CC1CC3[C@H](N(C)C)C(=O)C(C(N)=O)=C(O)[C@@]3(O)C(=O)C1=C2O (some centres undefined),4,4,1,8,1,4,> 32,> 32,> 32,–,–,–
CN(C)c1cc(NC(=O)c2cccs2)c(O)c2c1CC1CC3[C@H](N(C)C)C(=O)C(C(N)=O)=C(O)[C@@]3(O)C(=O)C1=C2O (some centres undefined),4,4,2,32,2,8,> 32,> 32,> 32,> 32,–,–
CN(C)c1ccc(C(=O)Nc2cc(N(C)C)c3c(c2O)C(O)=C2C(=O)[C@]4(O)C(O)=C(C(N)=O)C(=O)[C@@H](N(C)C)C4CC2C3)cc1 (some centres undefined),16,8,8,16,4,8,> 32,> 32,> 32,> 32,–,–
CN(C)CCCC(=O)Nc1cc(N(C)C)c2c(c1O)C(=O)C1=C(O)[C@]3(O)C(O)=C(C(N)=O)C(=O)[C@@H](N(C)C)C3CC1C2 (some centres undefined),8,4,2,16,2,4,> 32,–,–,–,16,16
CN(C)c1cc(NC(=O)c2cccc(C(F)(F)F)c2)c(O)c2c1CC1CC3[C@H](N(C)C)C(=O)C(C(N)=O)=C(O)[C@@]3(O)C(=O)C1=C2O (some centres undefined),1,1,0.5,1,1,1,> 32,> 32,> 32,> 32,–,–
CN(C)c1cc(NS(C)(=O)=O)c(O)c2c1CC1CC3[C@H](N(C)C)C(=O)C(C(N)=O)=C(O)[C@@]3(O)C(=O)C1=C2O (some centres undefined),0.25,0.06,0.12,8,0.12,0.06,8,2,2,–,–,–
CN(C)c1cc(NS(=O)(=O)c2ccccc2)c(O)c2c1CC1CC3[C@H](N(C)C)C(=O)C(C(N)=O)=C(O)[C@@]3(O)C(=O)C1=C2O (some centres undefined),4,0.06,4,4,4,0.06,16,8,16,–,–,–
CN(C)c1cc(NC(=O)CO)c(O)c2c1CC1CC3[C@H](N(C)C)C(=O)C(C(N)=O)=C(O)[C@@]3(O)C(=O)C1=C2O (some centres undefined),4,2,1,> 32,0.5,32,> 32,–,–,–,> 32,> 32
CN(C)CC(=O)Nc1cc(N(C)C)c2c(c1O)C(=O)C1=C(O)[C@]3(O)C(O)=C(C(N)=O)C(=O)[C@@H](N(C)C)C3CC1C2 (some centres undefined),0.12,–,0.06,0.5,0.06,0.06,0.25,–,–,–,0.12,0.25
CN(C)c1cc(NC(=O)CNC2CCCC2)c(O)c2c1CC1CC3[C@H](N(C)C)C(=O)C(C(N)=O)=C(O)[C@@]3(O)C(=O)C1=C2O (some centres undefined),0.25,–,0.12,2,0.25,0.12,0.25,–,–,–,0.25,0.25
CN(C)c1cc(NS(=O)(=O)c2cccs2)c(O)c2c1CC1CC3[C@H](N(C)C)C(=O)C(C(N)=O)=C(O)[C@@]3(O)C(=O)C1=C2O (some centres undefined),1,0.25,0.25,2,0.03,0.25,32,8,16,–,–,–
CC(=O)Nc1nc(C)c(S(=O)(=O)Nc2cc(N(C)C)c3c(c2O)C(O)=C2C(=O)[C@]4(O)C(O)=C(C(N)=O)C(=O)[C@@H](N(C)C)C4CC2C3)s1 (some centres undefined),32,4,2,32,2,1,> 32,> 32,> 32,32,–,–
CN(C)c1cc(NC(=O)c2ccccc2F)c(O)c2c1CC1CC3[C@H](N(C)C)C(=O)C(C(N)=O)=C(O)[C@@]3(O)C(=O)C1=C2O (some centres undefined),4,2,1,8,1,4,> 32,> 32,> 32,–,–,–
CN(C)c1cc(NS(=O)(=O)c2ccc(Cl)cc2)c(O)c2c1CC1CC3[C@H](N(C)C)C(=O)C(C(N)=O)=C(O)[C@@]3(O)C(=O)C1=C2O (some centres undefined),0.25,0.12,0.12,1,0.12,0.06,> 32,> 32,> 32,–,–,–
CN(C)c1cc(NC(=O)CCC2CCCC2)c(O)c2c1CC1CC3[C@H](N(C)C)C(=O)C(C(N)=O)=C(O)[C@@]3(O)C(=O)C1=C2O (some centres undefined),8,8,4,8,4,8,> 128,–,–,–,> 128,> 128
CN(C)c1ccc(O)c2c1C[C@H]1C[C@H]3[C@H](N(C)C)C(O)=C(C(N)=O)C(=O)[C@@]3(O)C(O)=C1C2=O [MINOCYCLINE],8,2,0.03,0.25,0.06,2,16,0.25,2,> 32,–,–
CN(C)c1cc(NC(=O)CNC(C)(C)C)c(O)c2c1C[C@H]1C[C@H]3[C@H](N(C)C)C(O)=C(C(N)=O)C(=O)[C@@]3(O)C(O)=C1C2=O [TIGECYCLINE],0.12,–,0.25,0.5,0.25,0.12,0.5,–,–,–,0.25,0.12
